Assay results taken from ChEMBL document CHEMBL5252676, “Dimeric polyphenols to pave the way for new antimalarial drugs” (RSC Med Chem, 2023).
≈ marks a conversion by molar mass, not a printed value.

Legend:
[1] = Hemolytic activity in RBC (unknown origin) assessed as hemolysis at 100 ug/ml incubated for 1 hrs by absorbance based microplate reader analysis relative to control; format: toxicity, cell-based, Erythrocyte; details: red blood cells, at 100 µg/mL, read-out: Activity
Procedure, shortened: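 Human A⁺/O⁺ RBC, 10% v/v in PBS, exposed to compound at 100 μg mL⁻¹ final (DMSO < 1%), in duplicate, stirred 1 h at RT. Centrifuged, supernatant OD₅₅₀ read. % lysis = (sample − PBS)/(1% Triton X-100 − PBS) × 100.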

[2] = tested on: Plasmodium falciparum; assay: Antiplasmodial activity against chloroquine-sensitive Plasmodium falciparum 3D7 assessed as intraerythrocytic growth inhibition; format: functional, organism-based
Procedure, shortened: (§1)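 Asexual intraerythrocytic P. falciparum cultured at 37 °C in RPMI with glucose, hypoxanthine, gentamycin and 10% pooled human A+/O+ serum. DMSO stocks of 5–10 mg mL⁻¹ diluted in RPMI, final DMSO at most 1%. Eight two-fold dilutions tested in three consecutive assays. Growth read as Plasmodium lactate dehydrogenase activity at 650 nm against parasitized RBC (100%) and free RBC (0%). IC50 in triplicate; artemisinin and quinine as controls.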

[3] = Cytotoxicity against HUVEC cells assessed as inhibition of cell growth incubated for 48 hrs by fluorescence based assay; format: toxicity; details: human
Procedure, shortened: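 HUVEC in EGM-2, at most 10 passages, seeded at 2.5 × 10⁴ cells/well and grown 24 h at 37 °C. Six 2-fold concentrations in triplicate (DMSO max 0.5%) for 48 h. PrestoBlue for 2–3 h, fluorescence 560–590 nm, growth compared with untreated cells. n = 3 separate tests.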

[4] = Selectivity index, ratio of IC50 for cytotoxicity against HUVEC cells to IC50 for antiplasmodial activity against chloroquine-sensitive Plasmodium falciparum 3D7; format: toxicity, cell-based; details: human, read-out: Ratio IC50
[5] = Aqueous solubility of compound assessed as Cmax incubated for 3 days by UV spectrophotometer based shake-flask method; format: physicochemical; details: water (aqueous); time 3 day; read-out: Cmax
Procedure, shortened: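 Shake-flask: excess solid stirred overnight in MilliQ water at RT (~25 °C), filtered 0.45 μm, diluted, absorbance read at the λmax from a UV scan. Quantified against a 3-point calibration curve (R² > 0.95). Fresh saturated solutions were made on 3 consecutive days.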

[6] = tested on: Plasmodium falciparum; assay: Antiplasmodial activity against multidrug-resistant Plasmodium falciparum W2 assessed as intraerythrocytic growth inhibition; format: functional, organism-based; procedure, shortened: as §1
[7] = tested on: Plasmodium falciparum; assay: Antiplasmodial activity against chloroquine-resistant Plasmodium falciparum FcB1 assessed as intraerythrocytic growth inhibition; format: functional, organism-based; procedure, shortened: as §1

SMILES	hemolysis at 1 h, 100 ug/ml [1]	IC50 [2]	IC50 at 48 h [3]	selectivity ratio [4]	solubility thermodynamic at 72 h [5]	IC50 [6]	IC50 [7]
COCOc1cc(C(=O)OCCCOC(=O)c2cc(OCOC)c(OCc3ccc4ccccc4c3)c(OCOC)c2)cc(OCOC)c1OCc1ccccc1	< 1%	21 µM					
O=C(OCCCOC(=O)c1cc(O)c(OCCOCc2ccccc2)c(O)c1)c1cc(O)c(OCCOCc2ccccc2)c(O)c1	< 1%	3.2 µM	15 µM	5			
O=C(OCCCOC(=O)c1cc(O)c(O)c(O)c1)c1cc(O)cc(O)c1	< 1%	4.6 µM		> 21	1200 µM (≈ 437 µg/mL)	3.6 µM	3.8 µM
O=C(OCCCOC(=O)c1ccc(O)c(O)c1)c1ccc(O)c(O)c1	< 1%	9 µM	> 144 µM	> 42	33 µM (≈ 11.5 µg/mL)		
O=C(Nc1ccc(OC(=O)c2cc(O)c(O)c(O)c2)cc1)c1cc(O)c(O)c(O)c1	< 1%	3.9 µM	> 121 µM	> 13	66 µM (≈ 27.3 µg/mL)	2.9 µM	3.1 µM
C=C[C@H]1CN2CC[C@H]1C[C@H]2[C@H](O)c1ccnc2ccc(OC)cc12 [QUININE]	< 1%	0.6 µM					
COCOc1cc(C(=O)OCCCOC(=O)c2cc(OCOC)c(OCc3ccccc3)c(OCOC)c2)cc(OCOC)c1OCc1ccccc1	< 1%	4.5 µM			3 µM (≈ 2.21 µg/mL)		
O=C(Nc1cccc(OC(=O)c2cc(O)c(O)c(O)c2)c1)c1cc(O)c(O)c(O)c1	< 1%	2.1 µM	54 µM	6	300 µM (≈ 124 µg/mL)	3.4 µM	3.7 µM
O=C(OCCCOC(=O)c1cc(O)c(OCc2ccc3ccccc3c2)c(O)c1)c1cc(O)c(OCc2ccc3ccccc3c2)c(O)c1	< 1%	4 µM	9.7 µM	2.4		1.8 µM	1.1 µM
O=C(OCCCOC(=O)c1cc(O)c(O)c(O)c1)c1ccccc1	< 1%	27 µM	78 µM	3	600 µM (≈ 199 µg/mL)	13 µM	11 µM
O=C(OCCCOC(=O)c1cc(O)c(O)c(O)c1)c1ccc(O)c(O)c1	< 1%	5.5 µM	84 µM	41	280 µM (≈ 102 µg/mL)	7.6 µM	4.9 µM
C[C@@H]1CC[C@H]2[C@@H](C)C(=O)O[C@@H]3O[C@@]4(C)CC[C@@H]1[C@]32OO4 [ARTEMISININ]	< 1%	0.013 µM					17 µM
O=C(OCCCOC(=O)c1cc(O)c(OCc2ccc3ccccc3c2)c(O)c1)c1cc(O)c(OCc2ccccc2)c(O)c1	< 1%	0.9 µM	6.9 µM	5		0.4 µM	0.9 µM
O=C(OCCCOC(=O)c1cc(O)c(OCCO)c(O)c1)c1cc(O)c(O)c(O)c1	< 1%	20 µM	> 118 µM	> 14		7.6 µM	4.3 µM
O=C(OCCCOC(=O)c1ccccc1)c1ccccc1	< 1%	> 352 µM			7 µM (≈ 1.99 µg/mL)		
